Measured values from different studies.
Effect on: binding
VHL: von Hippel-Lindau disease tumor suppressor (VHL, Homo sapiens, UniProt P40337)
Pah: Phenylalanine-4-hydroxylase (Pah, Rattus norvegicus, UniProt P04176)

The Kd of `Cc1cc(Nc2cc3ncccc3c(N[C@@H]3C[C@H]4CC[C@@H](C3)N4CCC#N)n2)n[nH]1` is reported as 0.028 µM (Cyclin-dependent kinase 4, with cyclin D3 (CDK4, Homo sapiens, UniProt P11802); competition with immobilised ligand).
The Kd of `COCCOc1cc(-c2scnc2C)ccc1CNC(=O)[C@@H]1C[C@@H](O)CN1C(=O)[C@@H](NC(=O)C1(F)CC1)C(C)(C)C` is reported as 0.062 µM (VHL; SPR).
`CC(C)C[C@H](N)C(=O)O` gave a Kd of 93000 µM (Pah; fluorescence; pH 7.5).
`Nc1ncnc2c1ncn2[C@@H]1O[C@H](COP(=O)(O)OS(=O)(=O)O)[C@@H](OP(=O)(O)O)[C@H]1O` has a Kd of 0.25 µM (Sulfotransferase 2A1 (SULT2A1, Homo sapiens, UniProt Q06520); fluorescence).
`Cc1cc2nc3c(=O)[nH]c(=O)nc-3n(C[C@H](O)[C@H](O)[C@H](O)COP(=O)(O)OP(=O)(O)OC[C@H]3O[C@@H](n4cnc5c(N)ncnc54)[C@H](O)[C@@H]3O)c2cc1C` gave a Kd of 0.015 µM (Nuclear receptor coactivator 3 (Homo sapiens, UniProt Q9Y6Q9); lysate).
For `CC1(C)Cc2c(-c3ccccc3)c(-c3ccc(Cl)cc3)c(CC(=O)NCC(=O)O)n2C1`, the Kd was 2.1 µM (Prostaglandin E synthase (PTGES, Homo sapiens, UniProt O14684); ITC).
For `O=C(O)c1cccc(NC(=S)NC(=O)c2ccc3ccccc3c2)c1`, the Kd was 64 µM (Stromal cell-derived factor 1 (CXCL12, Homo sapiens, UniProt P48061); NMR).
`Nc1ncnc2c1ncn2[C@@H]1O[C@H](CSCC[C@H](N)C(=O)O)[C@@H](O)[C@H]1O` gave a Kd of 13.3 µM (mdh (Escherichia coli, UniProt P61889, del14-14/del9-10/V5N); ITC).
With `Cc1cnc(-c2ccc(-c3ccc(NC(=O)Nc4c(F)cc(F)cc4F)cc3F)c3c2C(=O)NC3)[nH]1` the Kd was 0.0039 µM (Serine/threonine-protein kinase 3 (STK3, Homo sapiens, UniProt Q13188); competition with immobilised ligand).
For `CC(C)[C@H](N)c1nc2cc(-c3ccncc3F)sc2c(=O)[nH]1`, the Kd was 0.00032 µM (Cell division cycle 7-related protein kinase (CDC7, Homo sapiens, UniProt O00311); MST).
For `N[C@H](Cc1ccccc1)C(=O)O`, the Kd was 8400 µM (Pah; fluorescence; pH 7.5).
For `c1cncc(-c2cccc(Nc3nccc(NC4CCCCC4)n3)c2)c1`, the Kd was 4.4 µM (Ribosomal protein S6 kinase alpha-1, N-terminal kinase domain (RPS6KA1, Homo sapiens, UniProt Q15418); competition with immobilised ligand).
The Kd of `Cc1ncsc1-c1ccc(CNC(=O)[C@@H]2C[C@@H](O)CN2C(=O)[C@@H](NC(=O)C2(F)CC2)C(C)(C)C)c(OCCOc2ccc(CN3CCN(c4cc(-c5ccccc5O)nnc4N)CC3)cc2)c1` is reported as 0.25 µM (VHL; SPR).
